Experimental data reported in ChEMBL document CHEMBL4699617, “Rational Design of Right-Handed Heterogeneous Peptidomimetics as Inhibitors of Protein-Protein Interactions” (J Med Chem, 2020).
Calls of active or inactive are those of the source. The calls are words filed in the database; no cut-off is given here.

Experiments:
[1] = target: T1, E3 ubiquitin-protein ligase Mdm2 (Homo sapiens, UniProt Q00987); assay: Inhibition of MDM2 in human U2OS cells assessed as increase in MDM2 expression at 30 uM incubated for 16 hrs by Western blot analysis; assay type: cell-based
In short: (§1)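 U2OS osteosarcoma cells carrying endogenous wild-type p53, treated at 30 μM for 16 h. Cells lysed in Tris-HCl pH 8.0/150 mM NaCl/0.5% NP-40 with PMSF and protease inhibitors, spun 14,000g, 10 min, 4 °C. Supernatant boiled in Laemmli buffer, run on SDS-PAGE and immunoblotted for p53 pathway markers.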
Target sequence in this assay (Q00987 whole entry, looked up): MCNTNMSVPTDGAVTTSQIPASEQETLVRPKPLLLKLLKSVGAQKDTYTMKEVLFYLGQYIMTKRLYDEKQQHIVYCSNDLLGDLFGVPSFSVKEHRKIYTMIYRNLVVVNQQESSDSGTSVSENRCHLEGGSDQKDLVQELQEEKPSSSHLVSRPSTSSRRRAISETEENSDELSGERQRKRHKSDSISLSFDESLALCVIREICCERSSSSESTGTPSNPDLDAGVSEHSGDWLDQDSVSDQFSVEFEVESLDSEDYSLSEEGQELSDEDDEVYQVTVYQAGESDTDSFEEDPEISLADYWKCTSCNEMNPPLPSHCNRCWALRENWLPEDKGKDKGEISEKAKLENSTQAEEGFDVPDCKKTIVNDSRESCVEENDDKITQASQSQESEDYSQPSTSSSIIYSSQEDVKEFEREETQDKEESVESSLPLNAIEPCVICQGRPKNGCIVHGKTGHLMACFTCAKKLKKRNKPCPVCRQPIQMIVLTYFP

[2] = target: T1, E3 ubiquitin-protein ligase Mdm2; assay: Binding affinity to human recombinant MDM2 (1 to 150 residue) expressed in Escherichia coli using presence of FITC-labelled compound by fluorescence polarization assay
Target sequence in this assay (Q00987 whole entry): as the sequence (Q00987 whole entry, looked up) above

[3] = target: T1, E3 ubiquitin-protein ligase Mdm2; assay: Inhibition of MDM2 in human U2OS cells assessed as increase in p53 expression at 30 uM incubated for 16 hrs by Western blot analysis; assay type: cell-based; in short: as §1
Target sequence in this assay (Q00987 whole entry, looked up): as above

[4] = target: T1, E3 ubiquitin-protein ligase Mdm2; assay: Inhibition of MDM2 in human U2OS cells assessed as increase in p21 expression at 30 uM incubated for 16 hrs by Western blot analysis; assay type: cell-based; in short: as §1
Target sequence in this assay (Q00987 whole entry, looked up): as above

Row | Increase in MDM2 expression (active/inactive) [1] | IC50 [2] [µM] | p53 expression increase (activity call) [3] | p21 expression increase (active/inactive call) [4] | SMILES
1 | Active | 11.7 | Active | Active | CC(=O)N[C@H](C(=O)N[C@@H](Cc1ccccc1)CN(CC(=O)N[C@H]1CCC(=O)NCCCC[C@@H](CN(CC(=O)N[C@@H](CC(C)C)C(=O)N[C@@H](CO)CN(CC(=O)N[C@@H](C)C(N)=O)S(C)(=O)=O)S(=O)(=O)CC(C)C)NC(=O)[C@H](C)NC(=O)CN(S(=O)(=O)c2ccc3ccccc3c2)C[C@H](Cc2ccc(O)cc2)NC1=O)S(C)(=O)=O)[C@@H](C)O
2 | Active |  | Active | Active | CC(=O)N[C@H](C(=O)N[C@@H](Cc1c[nH]c2ccccc12)CN(CC(=O)N[C@H]1CCC(=O)NCCCC[C@@H](CN(CC(=O)N[C@@H](CC(C)C)C(=O)N[C@@H](CO)CN(CC(=O)N[C@@H](C)C(N)=O)S(C)(=O)=O)S(=O)(=O)CC(C)C)NC(=O)[C@H](C)NC(=O)CN(S(=O)(=O)c2ccc3ccccc3c2)C[C@H](Cc2ccc(O)cc2)NC1=O)S(C)(=O)=O)[C@@H](C)O
3 | Active | 9.4 | Active | Active | CC(C)C[C@H](NC(=O)CN(C[C@@H]1CCCCNC(=O)CC[C@H](NC(=O)CN(C[C@H](Cc2ccccc2)NC(=O)[C@@H](NC(=O)CCc2ccccc2)[C@@H](C)O)S(C)(=O)=O)C(=O)N[C@@H](Cc2ccc(O)cc2)CN(S(=O)(=O)c2ccc3ccccc3c2)CC(=O)N[C@@H](C)C(=O)N1)S(=O)(=O)CC(C)C)C(=O)N[C@@H](CO)CN(CC(=O)N[C@@H](C)C(N)=O)S(C)(=O)=O
4 | Active | 9 | Active | Active | CC(=O)N[C@H](C(=O)N[C@@H](Cc1ccccc1)CN(CC(=O)N[C@H]1CCC(=O)NCCCC[C@@H](CN(CC(=O)N[C@@H](CC(C)C)C(=O)N[C@@H](CO)CN(CC(=O)N[C@@H](C)C(N)=O)S(C)(=O)=O)S(C)(=O)=O)NC(=O)[C@H](C)NC(=O)CN(S(=O)(=O)c2ccc3ccccc3c2)C[C@H](Cc2ccc(O)cc2)NC1=O)S(C)(=O)=O)[C@@H](C)O
